# CHT PAM = CHT positive allosteric modulators, primary screen, cell-based, membrane potential dye, choline EC20 | B-score at 10 µM | CHT-expressing cells; hits give high values; LV-AA mutant CHT in HEK293 cells | AID 488977, 2010 | 310,000 tested, 0.49% active | High affinity choline transporter 1 (Homo sapiens), Q9GZV3;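 active means initial fluorescence not abnormally high and integrated response B-score, plate-corrected, over 3 SD above library mean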
# CHT inh = inhibitors of human choline transporter CHT; High affinity choline transporter 1 (Homo sapiens), Q9GZV3; CHT-expressing cells, membrane potential dye, choline response; hits give low values; B-score at 10 µM; 310,000 tested, 0.86% active;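 active means B-score over 3 SD under the library average, and starting fluorescence ratio not unusually high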;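 further: choline stimulus applied at its EC90 after an EC20 pre-addition; B-score computed on integrated fluorescence ratio after choline addition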
# DSG3 Ab inh = inhibitors of pemphigus antibody binding to DSG3, primary screen, biochemical, bead-based, flow cytometry, scFv-GFP | DSG3-coupled beads, scFv-anti-DSG3-GFP binding; hits give low values | 310,000 tested, 0.48% active | Desmoglein-3 (Homo sapiens), P32926 | binding (percent of control), % at 10 µM;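 active means binding more than 3 SD below its plate's average and above zero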;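 further: hits lower antibody fragment binding to DSG3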
# p-CIP stab down = p/CIP-EGFP fusion destabilizers, primary screen, fluorescence, F442A cells. 16 h. 290,000 tested, 0.01% active. decrease of EGFP signal, % at 10 µM. Q05BA5. AID 1984, 2009;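 active means EGFP signal decrease of at least 30% at 10 µM or well 3 SD below plate mean, unless failing retest; inactive means the rest, including hits failing retest or dose response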
# T cell modulator = modulators of CD8 T cell-vesicle binding, primary screen, mouse 2C CD8+ T cells, flow cytometry; 2C CD8+ T cell-vesicle binding; hits give low values; response (vesicle binding), % at 7 µM; 330,000 tested, 0.068% active; AID 2052, 2009;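 active means response, share of CD8 T cells binding vesicles, and their 90th percentile fluorescence all below set limits, cut at about 80% in these data, passing the limit was not always enough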;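 further: values below 100% mean blocked vesicle binding to the CD8+ T cells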
#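 Assay system: 2C TCR transgenic mouse naive CD8+ T cells, MACS-purified | Read-out: CD8+ gate FL2 mean fluorescence as % of same-row positive control | Signal: High-throughput flow cytometry with anti-B7-1 and anti-CD8 staining | Timing: Binding step 1.5 h, 37 °C, antibody labelling 20 min, ice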
# GPR7 antagonist = GPR7 receptor antagonists, primary screen, cell-based, fluorescence, single concentration | Neuropeptides B/W receptor type 1 (Homo sapiens), P48145 | GPR7-expressing cells, fluorescence antagonist assay | 290,000 tested, 1.1% active | inhibition, % at 4.4 µM; in the data active means inhibition above about 16%, passing the limit was not always enough;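 further: cells stimulated with the agonist NPW; 0% = agonist with vehicle and 100% = vehicle without agonist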
# Target sequence (P48145 whole entry, looked up): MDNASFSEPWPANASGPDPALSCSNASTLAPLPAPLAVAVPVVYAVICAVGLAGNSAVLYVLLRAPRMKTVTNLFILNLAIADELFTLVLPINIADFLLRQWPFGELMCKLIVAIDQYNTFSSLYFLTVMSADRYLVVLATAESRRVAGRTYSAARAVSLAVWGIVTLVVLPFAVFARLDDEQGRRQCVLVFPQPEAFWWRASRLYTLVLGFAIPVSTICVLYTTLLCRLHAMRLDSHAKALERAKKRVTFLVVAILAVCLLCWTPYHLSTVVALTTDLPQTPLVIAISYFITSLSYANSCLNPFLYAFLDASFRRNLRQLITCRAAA
# GPR7 antag cf = GPR7 receptor antagonists, confirmation, cell-based, fluorescence, single concentration; GPR7-expressing cells, calcium fluorescence antagonist mode; shares compounds with GPR7 antagonist; 2,400 tested, 52% active; inhibition, % at 4.4 µM; in the data active means inhibition above about 24%;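 further: stimulated with the GPR7 agonist NPW; 0% = agonist plus vehicle and 100% = vehicle alone without agonist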
# MCHR1 antag = MCHR1 antagonists in cells, counter-screen for GPR7 antagonist project, cell-based, fluorescence, human; MCHR1-expressing cells, fluorescence antagonist assay; AID 2148, 2009; 2,400 tested, 62% active; inhibition, % at 4.4 µM; shares compounds with GPR7 antagonist; in the data active means inhibition above about 22%;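 further: 0% = vehicle with agonist and 100% = vehicle without agonist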
# Starred values were filed as active, the others as inactive; i = inactive; x = no result shown. In the library only some 2.3% were active in any assay of this set; here they are far more common.
SMILES,CHT PAM,CHT inh,DSG3 Ab inh,p-CIP stab down,T cell modulator,GPR7 antagonist,GPR7 antag cf,MCHR1 antag
CC(=O)N1CCc2c(sc(NC(=O)c3ccc([N+](=O)[O-])o3)c2C(N)=O)C1,x,x,93,x,x,x,x,x
O=C(CN(c1cccc(C(F)(F)F)c1)S(=O)(=O)c1ccc(Cl)c([N+](=O)[O-])c1)NCc1ccccc1Cl,i,i,103,0,181,14,x,x
O=C(c1cc2ccccc2o1)N1CCN(C/C=C/c2ccccc2)CC1,i,i,107,-11,240,29*,7,21*
Cc1ccc(C(=O)N2CCC3CC2c2cc(-c4ccc5c(c4)OCO5)ccc23)cc1 (centres undefined),x,x,95,x,x,x,x,x
CCCC(=O)Nc1ccc2c(c1)Cc1ccccc1-2,i,i,92,-3,191,25*,14,24*
COCCSc1ccccc1C(=O)Nc1ccncc1,i,i,111,-2,446,57*,-9,-12
Cc1csc(NC(=O)CSc2nnc(Cc3cccn3C)n2CCc2ccccc2)n1,i,i,109,-15,277,28*,16,16
CN1CCC(Oc2ccccc2Sc2ccc(C(F)(F)F)cc2)CC1,i,i,97,-15,247,27*,30*,64*
CC(=O)c1cccc(S(=O)(=O)NC2CCCCCC2)c1,i,i,104,-5,226,1,x,x
CN(c1ccccc1)S(=O)(=O)CS(=O)(=O)N(C)c1ccccc1,x,x,110,x,x,x,x,x
Cc1cc(C)c2c(=N)c3ccccc3n(CCCCCCCCn3c4ccccc4c(=N)c4c(C)cc(C)nc43)c2n1,x,x,60,x,x,x,x,x
CC(c1ccccc1C(O)(c1ccccc1)c1ccccc1)N(C)C (centres undefined),i,i,135,7,254,68*,92*,96*
CC1CCc2c(sc(NC(=O)/C=C/c3cccs3)c2C(=O)O)C1 (centres undefined),i,i,59*,-2,279,-4,x,x
CCOC(=O)c1c(Cc2cccc(Cl)c2)c[nH]c1C,i,i,101,-14,228,-9,x,x
C=CCS(=O)(=O)N1CCCC(Cc2ccccc2C)(C(=O)OCC)C1 (centres undefined),i,i,137,-5,240,31*,3,-1
CCS(=O)(=O)c1ncc(Cl)c(C(=O)Nc2ccc(S(=O)(=O)N3CCC(C)CC3)cc2)n1,i,i,139,-24,348,58*,89*,95*
Nc1c(C(=O)O)ccc2c1C(=O)c1ccccc1C2=O,i,i,95,-10,116,23*,5,3
O=S(=O)(/N=C(/c1ccccc1)N1CCCCCC1)c1ccccc1,i,i,x,6,379,33*,1,-1
CCc1nc2ccccc2c(C(=O)OCc2nc3ccccc3c(=O)[nH]2)c1C,x,x,113,x,121,x,x,x
O=C(Cc1ccc(NC(=O)C2CCCN(C(=O)c3ccccc3)C2)cc1)Nc1ccc(C(=O)N2CCOCC2)cc1 (centres undefined),x,x,108,x,x,x,x,x
CCC(NC(=O)c1cc(COc2ccc(F)cc2Cl)on1)c1ccncc1 (centres undefined),x,x,99,-2,x,30*,22,47*
C[C@@H]1CCCCO[C@H](CN(C)C(=O)Cc2ccccc2)[C@@H](C)CN([C@H](C)CO)C(=O)c2cc(N(C)C)ccc2O1,x,x,110,x,x,x,x,x
NC(=O)c1ccsc1NC(=O)COC(=O)Cc1cccc2ccccc12,i,i,110,-21,418,28*,54*,78*
CN(C(=O)c1cccc(NC(=O)Cc2ccc(NC(=O)C3CCN(C(=O)c4ccccc4)CC3)cc2)c1)C1CCCCC1,x,x,95,x,x,x,x,x
COc1ccc(N(C(=O)c2ccco2)C(C(=O)NC2CCCC2)c2ccc(OC)c(OC)c2)cc1 (centres undefined),i,i,114,-19,238,-3,x,x
SMILES,CHT PAM,CHT inh,DSG3 Ab inh,p-CIP stab down,T cell modulator,GPR7 antagonist,GPR7 antag cf,MCHR1 antag
CCn1cc(/C=C(\NC(=O)c2ccccc2)C(=O)NCCCn2ccnc2)c2ccccc21,x,x,99,x,x,x,x,x
CC(=O)Nc1ccc(C=C(C#N)c2ccc(C)cc2)cc1,x,x,97,x,x,x,x,x
Cc1ccccc1S(=O)(=O)N1C[C@H]2CON(C)[C@H]2C[C@H]1c1cccc(-c2ccc(C#N)cc2)c1,x,x,104,x,x,x,x,x
CN(c1ccccc1)S(=O)(=O)c1ccc(NC(=O)c2nc(S(C)(=O)=O)ncc2Cl)cc1,i,i,124,-16,45,92*,91*,102*
CCCCn1c(N)c(N(CC)C(=O)CSc2nnnn2-c2cc(C)ccc2C)c(=O)[nH]c1=O,i,i,95,-1,320,23*,-9,-10
O=C(NC(Sc1ccc(Cl)cc1)C(=O)O)c1ccccc1 (centres undefined),x,x,111,x,x,x,x,x
COc1ccc(C(=S)N2CCN(c3cccc(Cl)c3)CC2)c(OC)c1,i,i,104,-6,884,28*,x,x
Cc1ccc2c(c1)c1c(n2CC(O)CNC2CCCC2)CCCC1 (centres undefined),i,i,103,-12,791,23*,53*,41*
Cc1cn([C@H]2C[C@H](O)[C@@H](CNS(=O)(=O)N3CCCC3)O2)c(=O)[nH]c1=O,x,x,100,x,x,x,x,x
N#Cc1ccc(-c2cn3c(n2)SCC3)cc1,i,i,99,4,202,-10,x,x
CN(C)CCCN(C(=O)CCc1ccccc1)c1nc2ccc(Cl)cc2s1,i,i,x,-2,265,23*,73*,85*
CC1CCN(C(=O)CCCl)c2ccccc21 (centres undefined),x,x,89,x,x,x,x,x
Cc1ccc(NC(=O)Nc2ccc(F)cc2)cc1Cl,i,i,110,-7,287,28*,9,52*
CCC(C)(C)NC(=O)c1cc(S(=O)(=O)N2CCc3ccccc32)cn1C,i,i,101,-2,1000,21*,10,35*
O=C(Nc1ccc(N2CCN(C(=O)c3ccco3)CC2)c(Cl)c1)c1c(F)c(F)c(F)c(F)c1F,i,i,74,4,189,30*,17,78*
O=C(c1ccc(Br)cc1)C(CN1CCOCC1)c1ccccc1 (centres undefined),i,i,94,-2,209,67*,59*,86*
COc1ccc(S(=O)(=O)N2CCC(C(=O)N[C@@H](C)C(=O)NCc3cccnc3)CC2)cc1,x,x,90,x,x,x,x,x

# Screening data as filed in PubChem.
